From PubChem BioAssay
SKBR3 24h inh = SK-BR-3 proliferation inhibitors; SK-BR-3 viability, CellTiter-Glo ATP luminescence, 24 h; hits give low values; viability, % at 10 µM; hit rate 0.47% among 41,000;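 active = viability at or below the median of all test compounds minus 3 SD, in both replicates if run twice, cut at about 45% in these data; inconclusive = duplicate replicates that disagree with each other; inactive = viability above that cutoff in every replicate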
HEK293 NFkB inh = inhibitors of the PMA/ionomycin-induced NF-kB reporter in HEK293 cells; HEK-293 NF-kB luciferase reporter, luminescence; inhibition, % at 3 µM; hit rate 0.21% among 62,000; AID 465;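 active = inhibition above the mean of all tested compounds plus 3 SD, cut at about 40% in these data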
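Reagent: PMA plus ionomycin mix as NF-kB-activating stimulus. Assay system: NF-kB luciferase reporter HEK-293 cells. Technique: luminescence from luciferase substrate reagent. Incubation: 1 h compound pre-incubation, 16 h PMA/ionomycin at 37 °C. Benchmarks: DMSO only as uninhibited control, 10 µM reference inhibitor as full inhibition. Repeats: tested once.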
Her2 expr inh = inhibitors of human Her2 kinase expression; P04626; SKBR-3 HER2 protein level, AlphaScreen, 18-24 h; hits give low values; HER2 level % of control, % at 10 µM; hit rate 0.69% among 65,000;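 active = HER2 level under 5% of the carrier-only control; inconclusive = no clear call, values can overlap the other calls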;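 note: lower value means stronger loss of Her2 protein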
Jurkat viability = cytotoxic compounds reducing Jurkat cell viability | hit rate 1.2% among 56,000 | inhibition, % at 4 µM | AID 463 | Jurkat E6.1 viability, ATP luminescence, 48 h;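 active = inhibition above the mean inhibition of all tested compounds plus 3 SD, cut at about 28% in these data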
Each line names hits and unclear results; the compound was inactive in the other large screens. An excerpt weighted towards active compounds, which were near 2% of everything screened.

O=C(O)CCCCCNS(=O)(=O)c1ccc(Cl)cc1	none (no result: SKBR3 24h inh)
COCCn1c(C)cc(C(=O)CSc2nnc(C)s2)c1C	HEK293 NFkB inh 45.8
COc1cc2c(cc1OC)CN(C(=O)CSc1nnc3scc(-c4ccccc4)n13)CC2	none (no result: SKBR3 24h inh)
CCOc1ccc(-c2nc(CSCC(=O)NCc3ccco3)c(C)o2)cc1	HEK293 NFkB inh 83.1 (no result: SKBR3 24h inh)
CCN1C(=O)c2cccc3c(S(=O)(=O)Nc4ccccn4)ccc1c23	HEK293 NFkB inh 40
CCc1ccc2nc(NC(=O)c3cc(C)on3)sc2c1	Jurkat viability 82.3 (no result: SKBR3 24h inh)
CCOC(=O)NC1(C(F)(F)F)NC(=O)N(C2CCCCC2)C1=O (stereo unspecified)	none
Cc1c(C(=O)N2CCCCC2)oc2ccc(S(=O)(=O)N3CC(C)CC(C)C3)cc12 (stereo unspecified)	Jurkat viability 32
Nc1nc(-c2cccs2)c(NC(=O)c2ccccc2)s1	Her2 expr inh -11.0 (no result: SKBR3 24h inh)
CCOc1ccc(N(CC)S(=O)(=O)c2ccc3c(c2)oc(=O)n3C)cc1	Jurkat viability 66.3
Cc1ccc(-c2nc3ccccc3[nH]2)cc1NC(=O)c1ccco1	none (no result: SKBR3 24h inh)
CCOC(=O)c1[nH]c(C)c(C(=O)Nc2ccccc2F)c1C	Jurkat viability 89 (no result: SKBR3 24h inh)
CCn1c2ccccc2c2nnc(SCC(=O)NC(C(=O)OC)C(C)C)nc21 (stereo unspecified)	none (no result: SKBR3 24h inh)
c1ccc(Nc2ccccc2Nc2ccccn2)nc1	none (no result: SKBR3 24h inh)
O=C(O)c1cc2nc(C3CC3)cc(C(F)(F)F)n2n1	none (no result: SKBR3 24h inh)
Oc1cccc2ccc(Nc3ccccn3)nc12	Her2 expr inh -20.4, Jurkat viability 72.4 (no result: SKBR3 24h inh)
C=CCN(C(=O)c1ccccc1)c1ccc(OC)cc1	Jurkat viability 49.0 (no result: SKBR3 24h inh)
CCC1CCCCN1c1nc2c(c(=O)n(C)c(=O)n2C)n1CCSc1nc2ccccc2o1 (stereo unspecified)	none (no result: SKBR3 24h inh)
CC(=O)C(Sc1ncnc2c1nnn2-c1ccc(F)cc1)C(=O)N(C)C (stereo unspecified)	Her2 expr inh -10 (no result: SKBR3 24h inh)
COc1cc(/C=C(/C#N)c2ccc(F)cc2)ccc1OCc1ccc(C(=O)O)o1	none
C=CCn1cnc2c(c1=O)c1nc3ccccc3nc1n2/N=C/c1cc(OC)c(OC)c(OC)c1	Her2 expr inh -25.2
CCn1c(SCC(=O)Nc2cccc(C)n2)nnc1-c1ccco1	none (no result: SKBR3 24h inh)
Cc1ccc(C)c(N2CCN(C(=O)c3ccc(CS(=O)(=O)c4ccccc4C)o3)CC2)c1	Jurkat viability 39.8 (no result: SKBR3 24h inh)
COc1ccc(-c2nnnn2-c2ccccc2OC)cc1	Jurkat viability 48
CCCCNc1ncnc2c1cnn2-c1ccccc1	Jurkat viability 90.2
O=C1NCC(O)=C1C=NCCCO	SKBR3 24h inh 31
CC[C@@H](C)[C@H](NC(=O)OC(C)(C)C)c1nnc(S(=O)(=O)Cc2cc(C)ccc2C)o1	Her2 expr inh -13
CCN(CC)c1ccc(NC(=O)c2ccco2)cc1	none
COc1ccc(-c2noc(CCCOc3ccccc3)n2)cc1OC	none (no result: SKBR3 24h inh)
Cc1cc(=O)c2n(Cc3ccc(Cl)cc3)nc[n+]2[nH]1	none
COc1cc(OC)cc(-c2nnc(SCC(=O)N(C(C)C)C(C)C)o2)c1	SKBR3 24h inh 39.2
O=S(=O)(CCN1CCN(C(c2ccccc2)c2ccccc2)CC1)C(F)(F)F	Her2 expr inh -2.0
COc1cc(C(Nc2ccccn2)c2ccc3ccc(C)nc3c2O)cc(OC)c1O (stereo unspecified)	Jurkat viability 70.9
CC(C)C[C@H](N)c1nnc(S(=O)(=O)Cc2cccc(F)c2)o1	none
CCOC(=O)N1CCN(c2ncnc3c2oc2nc(CC(C)C)c4c(c23)CCC4)CC1	none
O=C(Cn1nnc(-c2ccc(S(=O)(=O)N3CCCC3)cc2)n1)NCC1CCCO1 (stereo unspecified)	none (no result: Jurkat viability)
COc1ccc(NC(=O)C2CCC(=O)N2S(=O)(=O)c2ccc(C)cc2)c(OC)c1 (stereo unspecified)	none
Cc1cc(NC(=O)CSc2nnnn2Cc2ccccc2)no1	none
Cc1cccc(N2CCN(C(=O)c3ccc(CS(=O)(=O)c4ccccc4C)o3)CC2C)c1 (stereo unspecified)	HEK293 NFkB inh 41.9, Jurkat viability 94.1 (no result: SKBR3 24h inh)
CC(C)(C)OC(=O)N[C@@H](Cc1ccccc1)c1nnc(S(=O)(=O)Cc2cccc(F)c2)o1	Her2 expr inh -16
O=C(CCCCCn1c(=S)[nH]c2cc3c(cc2c1=O)OCO3)N1CCN(C2CCCCC2)CC1	Her2 expr inh -16.0 (no result: SKBR3 24h inh, Jurkat viability)
O=C(CSc1nc(-c2ccccc2)cc(=O)[nH]1)N1CCOCC1	none
O=C(Nc1cccc(-c2nc3ccccc3[nH]2)c1)c1cccc(NC(=O)c2ccco2)c1	SKBR3 24h inh inconclusive, Her2 expr inh -17
CCOC(=O)c1ccc(CNC(=O)c2cc3cccc(OC)c3oc2=O)o1	none
Cn1c(=O)c2c(nc(N3CCC(C(N)=O)CC3)n2CCSc2nc3ccccc3s2)n(C)c1=O	none (no result: HEK293 NFkB inh, Jurkat viability)
COC(=O)c1cc(NC(=O)c2c(Cl)nc3sccn23)cc(C(=O)OC)c1	SKBR3 24h inh 26
Cc1ccc(S(=O)(=O)Cc2ccc(C(=O)N3CCN(c4cc(C)ccc4C)CC3)o2)cc1	none (no result: SKBR3 24h inh)
CCOC(=O)CSc1ncnc2c1nnn2-c1ccc(F)cc1	none
CCOC(=O)c1c(C)oc2c1c(C(c1ccncc1)N1CCOCC1)c(O)c1ccccc12 (stereo unspecified)	Her2 expr inh -12.0 (no result: SKBR3 24h inh)
COc1ccc(CCNC(=O)CSc2nnnn2-c2ccccc2)cc1	none
CCOc1ccc(N(CC(=O)Nc2ccccc2C)S(=O)(=O)c2c(C)noc2C)cc1	Jurkat viability 91.0 (no result: SKBR3 24h inh)
O=C(CN1CCN(C(c2ccccc2)c2ccccc2)CC1)N1CCOCC1	none (no result: SKBR3 24h inh)
CCOc1ccccc1NC(=O)CN(c1ccc(OC)cc1)S(=O)(=O)c1c(C)noc1C	Jurkat viability 93.3
Cc1nc2sccn2c1-c1nc(C2CC2)c(C(=O)c2ccc3c(c2)NC(=O)CO3)s1	none (no result: SKBR3 24h inh)
COc1cc(C2C(C#N)=C(C)NC3=C2C(=O)c2ccccc23)cc(OC)c1OC (stereo unspecified)	HEK293 NFkB inh 43, Jurkat viability 100
Cc1ccccc1CS(=O)(=O)c1nnc([C@H](CC(C)C)NC(=O)OC(C)(C)C)o1	Her2 expr inh -14
O=C1c2cccc3cccc(c23)C(=O)N1c1nncs1	Her2 expr inh -28.5
CCCCNc1ncnc2c1cnn2-c1ccc(Cl)cc1	Jurkat viability 86.1 (no result: SKBR3 24h inh)
CC(=O)Nc1ccc(Oc2nc(C)cc(C)n2)cc1	none
Cc1cccc2cc3c(N)c(C(=O)N4CCOCC4)sc3nc12	Jurkat viability 76
N#CCn1c(C2CCCCC2)nc2ccccc2c1=O	none (no result: Her2 expr inh, Jurkat viability)
Cc1cccc(C)c1NC(=O)CSc1nnc(-c2ccncc2)n1Cc1ccco1	none
CC(=O)N1C(=O)c2cccc3cccc(c23)C(=O)N1C(C)=O	none (no result: Jurkat viability)
CCOc1ccccc1NC(=O)c1cccc(NC(=O)c2ccco2)c1	HEK293 NFkB inh 42, Jurkat viability 81
O=C(Nc1ccc2oc(=O)ccc2c1)c1cccnc1	none
COc1ccc2c(=O)c3c(=O)n(Cc4ccco4)c(-c4ccc(C)cc4)nc3oc2c1	Her2 expr inh 4.8
CCCNC(=O)c1cc(S(=O)(=O)N2CCc3ccccc32)ccc1F	none (no result: SKBR3 24h inh)
